Laboratory results taken from ChEMBL document CHEMBL3856239, “Synthesis and Antiobesity Properties of 6-(4-Chlorophenyl)-3-(4-((3,3-difluoro-1-hydroxycyclobutyl)methoxy)-3-methoxyphenyl)thieno[3,2-d]pyrimidin-4(3H)-one (BMS-814580): A Highly Efficacious Melanin Concentrating Hormone Receptor 1 (MCHR1) Inhibitor” (J Med Chem, 2016).

Columns and labels:
[1] = Displacement of [Phe13,125I]Tyr19]-MCH from human MCHR1 E4Q/A5T double mutant expressed in HEK293 cells by TopCount scintillation counting method; type: cell-based
[2] = Metabolic stability in human liver microsomes assessed as compound remaining at 3 uM measured after 10 min; type: ADME; conditions: read-out: Stability
Procedure, shortened: (§1)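 Test compound at 3.0 µM incubated with liver microsomes for 10 minutes; read-out is percent of parent remaining.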

[3] = Metabolic stability in rat liver microsomes assessed as compound remaining at 3 uM measured after 10 min; type: ADME; conditions: read-out: Stability; procedure, shortened: as §1
[4] = Metabolic stability in mouse liver microsomes assessed as compound remaining at 3 uM measured after 10 min; type: ADME; conditions: read-out: Stability; procedure, shortened: as §1
[5] = Solubility of the compound in phosphate buffer at pH 6.4; type: physicochemical
Procedure, shortened: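 Solubility of parent compounds and prodrugs measured in 50 mM phosphate buffer, pH 6.4.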

[6] = Lipophilicity, log P of the compound at pH 7 by HPLC analysis; type: physicochemical; conditions: buffer
Procedure, shortened: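 LogP determined by HPLC at pH 7.0.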

Rattus norvegicus [7] = test: Toxicity in DIO Sprague-Dawley rat assessed as biliary lesion formation at 10 mg/kg, po qd for 4 days; type: organism-based; conditions: in vivo, 96 h
Rattus norvegicus [8] = test: Antiobesity activity in pair-fed DIO Sprague-Dawley rat model assessed as reduction in body weight at 1 mg/kg, po qd for 28 days relative to vehicle control; type: functional; design: scale not given: the % may be the effect or the level left
Procedure, shortened: (§2)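 Obese male SD rats on diet-induced obesity, 8/group, dosed orally once daily for 28 days with phosphate prodrug (0.03–3 mg/kg parent) in 14% propylene glycol/1% Tween/85% water; rimonabant 10 mg/kg control; pair-fed groups matched to 1 and 3 mg/kg intake; body weight and food measured daily, % change versus vehicle.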

Rattus norvegicus [9] = test: Antiobesity activity in pair-fed DIO Sprague-Dawley rat model assessed as reduction in body weight at 3 mg/kg, po qd for 28 days relative to vehicle control; type: functional; design: scale not given: the % may be the effect or the level left; procedure, shortened: as §2
Rattus norvegicus [10] = test: Antiobesity activity in pair-fed DIO Sprague-Dawley rat model assessed as reduction in caloric intake at 1 mg/kg, po qd for 28 days relative to vehicle control; type: functional; design: scale not given: the % may be the effect or the level left; procedure, shortened: as §2
Rattus norvegicus [11] = test: Antiobesity activity in pair-fed DIO Sprague-Dawley rat model assessed as reduction in caloric intake at 3 mg/kg, po qd for 28 days relative to vehicle control; type: functional; design: scale not given: the % may be the effect or the level left; procedure, shortened: as §2
[12] = biological target: Melanin-concentrating hormone receptor 1 (Homo sapiens, UniProt Q99705); test: Antagonist activity at human MCHR1 expressed in HEK293 cells assessed as inhibition of MCH-stimulated calcium flux measured after 15 mins by FLIPR assay; type: functional, cell-based
[13] = biological target: Melanin-concentrating hormone receptor 1 (Rattus norvegicus, UniProt P97639); test: Binding affinity to rat MCHR1
Cytochrome P450 2C8 = biological target: T1, Cytochrome P450 2C8 (Homo sapiens, UniProt P10632); test: Inhibition of CYP2C8 (unknown origin); type: ADME
T1 sequence (P10632 whole entry): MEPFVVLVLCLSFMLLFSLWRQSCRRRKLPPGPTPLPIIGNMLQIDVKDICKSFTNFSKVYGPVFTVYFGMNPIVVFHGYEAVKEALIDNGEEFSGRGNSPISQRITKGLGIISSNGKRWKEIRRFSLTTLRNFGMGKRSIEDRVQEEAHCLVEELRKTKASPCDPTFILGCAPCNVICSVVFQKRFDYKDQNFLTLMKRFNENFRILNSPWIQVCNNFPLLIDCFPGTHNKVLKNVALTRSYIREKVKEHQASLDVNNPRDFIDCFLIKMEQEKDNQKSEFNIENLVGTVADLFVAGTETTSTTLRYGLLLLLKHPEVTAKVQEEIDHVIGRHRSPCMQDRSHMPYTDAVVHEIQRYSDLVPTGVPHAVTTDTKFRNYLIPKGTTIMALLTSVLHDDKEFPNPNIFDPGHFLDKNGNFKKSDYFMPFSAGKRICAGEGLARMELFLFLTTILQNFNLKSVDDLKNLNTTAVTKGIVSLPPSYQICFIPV
Procedure, shortened: (§3)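 CYP1A2, 2C8, 2C9, 2C19, 2D6 and 3A4 tested for inhibition, with 40 µM as the top tested limit.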

Cytochrome P450 2C19 = Cytochrome P450 2C19 (Homo sapiens, UniProt P33261); test: Inhibition of CYP2C19 (unknown origin); type: ADME; procedure, shortened: as §3
Cytochrome P450 2D6 = Cytochrome P450 2D6 (Homo sapiens, UniProt P10635); test: Inhibition of CYP2D6 (unknown origin); type: ADME
Cytochrome P450 3A4 = Cytochrome P450 3A4 (Homo sapiens, UniProt P08684); test: Inhibition of CYP3A4 (unknown origin); type: ADME
[14] = Mutagenic activity in Salmonella typhimurium by Ames test; type: toxicity; conditions: salmonella enterica subsp. enterica serovar typhimurium
Homo sapiens = species: Homo sapiens; test: Inhibition of sodium channel (unknown origin) at 10 uM and 4 Hz
L-type calcium channel = L-type calcium channel (Homo sapiens, UniProt O60840+Q01668+Q13698+Q13936); test: Inhibition of L-type calcium channel (unknown origin) at 10 uM
Procedure, shortened: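 In vitro ion-channel inhibition measured at 10 µM against hERG, Na (4 Hz) and L-type Ca channels; read-out is percent inhibition.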

[15] = Cardiotoxicity in anesthetized rabbit assessed as prolongation of QT intervals up to plasma concentration of 38 uM; type: toxicity, Oryctolagus cuniculus
Procedure, shortened: (§4)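 Anesthetized rabbits given compound to plasma concentrations up to 38 µM; QT and QRS duration, mean arterial blood pressure and heart rate recorded.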

[16] = Cardiotoxicity in anesthetized rabbit assessed as prolongation of QRS intervals up to plasma concentration of 38 uM; type: toxicity, Oryctolagus cuniculus; procedure, shortened: as §4
[17] = Cardiotoxicity in anesthetized rabbit assessed as effect on mean arterial blood pressure; type: toxicity, tissue-based, Oryctolagus cuniculus; procedure, shortened: as §4
[18] = Cardiotoxicity in anesthetized rabbit assessed as effect on heart rate; type: toxicity, tissue-based, Oryctolagus cuniculus; procedure, shortened: as §4
[19] = AUC in rat at 1 mg/kg, iv; type: ADME, organism-based; conditions: in vivo
Procedure, shortened: (§5)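 Rats, dogs and cynomolgus monkeys, n = 3: parent 1 mg/kg i.v. in PEG400:DMAC:water (70:5:25), or phosphate prodrug 10 mg/kg oral in Methocel:Tween80:water (0.5:0.1:99.4); plasma parent compound, Cmax, Tmax, AUC0-∞, half-life, clearance, Vss and bioavailability derived.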

[20] = AUC in dog at 1 mg/kg, iv; type: ADME, organism-based, Canis lupus familiaris; conditions: in vivo; procedure, shortened: as §5
[21] = Half life in rat at 1 mg/kg, iv; type: ADME, organism-based; conditions: in vivo; procedure, shortened: as §5
[22] = Half life in cynomolgus monkey at 1 mg/kg, iv; type: ADME, organism-based, Macaca fascicularis; conditions: in vivo; procedure, shortened: as §5
[23] = Clearance in dog at 1 mg/kg, iv; type: ADME, organism-based, Canis lupus familiaris; conditions: in vivo; procedure, shortened: as §5
[24] = Volume of distribution at steady state in rat at 1 mg/kg, iv; type: ADME, organism-based; conditions: in vivo, read-out: Vdss
Procedure, shortened: (§6)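 Full PK in rat, dog and cynomolgus monkey. Oral arm: phosphate prodrug at 10 mg/kg parent-equivalent in Methocel:Tween80:water (0.5:0.1:99.4). Intravenous arm: parent at 1 mg/kg in PEG400:DMAC:water (70:5:25). n = 3 per species; individual Tmax values reported for dog and monkey.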

[25] = Volume of distribution at steady state in dog at 1 mg/kg, iv; type: ADME, organism-based, Canis lupus familiaris; conditions: in vivo, read-out: Vdss; procedure, shortened: as §6
[26] = Volume of distribution at steady state in cynomolgus monkey at 1 mg/kg, iv; type: ADME, organism-based, Macaca fascicularis; conditions: in vivo, read-out: Vdss; procedure, shortened: as §6

Sequence of Cytochrome P450 2D6 (P10635 whole entry): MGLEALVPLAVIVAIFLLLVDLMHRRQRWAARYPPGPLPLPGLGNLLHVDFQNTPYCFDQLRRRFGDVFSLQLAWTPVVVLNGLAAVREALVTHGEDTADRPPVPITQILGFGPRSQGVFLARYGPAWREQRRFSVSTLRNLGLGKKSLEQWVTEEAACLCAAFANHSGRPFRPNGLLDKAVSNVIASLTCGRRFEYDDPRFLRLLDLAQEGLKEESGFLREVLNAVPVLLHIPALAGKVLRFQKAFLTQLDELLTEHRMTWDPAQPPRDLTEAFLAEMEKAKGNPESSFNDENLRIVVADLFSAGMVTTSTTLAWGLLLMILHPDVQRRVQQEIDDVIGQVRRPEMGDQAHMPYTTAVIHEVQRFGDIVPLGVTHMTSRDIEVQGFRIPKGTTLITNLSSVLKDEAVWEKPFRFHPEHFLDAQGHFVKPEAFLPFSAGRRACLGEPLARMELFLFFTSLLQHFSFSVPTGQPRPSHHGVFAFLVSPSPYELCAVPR
Sequence of Melanin-concentrating hormone receptor 1 (Rattus norvegicus, UniProt P97639) (P97639 whole entry): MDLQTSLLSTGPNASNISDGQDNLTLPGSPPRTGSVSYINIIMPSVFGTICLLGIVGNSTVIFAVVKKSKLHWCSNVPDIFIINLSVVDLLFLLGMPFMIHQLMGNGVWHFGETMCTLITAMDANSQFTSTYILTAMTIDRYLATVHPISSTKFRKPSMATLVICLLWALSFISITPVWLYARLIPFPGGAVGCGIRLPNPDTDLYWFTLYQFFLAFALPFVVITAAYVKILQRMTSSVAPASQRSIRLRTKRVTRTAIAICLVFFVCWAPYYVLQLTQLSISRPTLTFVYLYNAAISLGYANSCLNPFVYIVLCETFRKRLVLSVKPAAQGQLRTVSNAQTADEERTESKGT
Sequence of Melanin-concentrating hormone receptor 1 (Homo sapiens, UniProt Q99705) (Q99705 whole entry): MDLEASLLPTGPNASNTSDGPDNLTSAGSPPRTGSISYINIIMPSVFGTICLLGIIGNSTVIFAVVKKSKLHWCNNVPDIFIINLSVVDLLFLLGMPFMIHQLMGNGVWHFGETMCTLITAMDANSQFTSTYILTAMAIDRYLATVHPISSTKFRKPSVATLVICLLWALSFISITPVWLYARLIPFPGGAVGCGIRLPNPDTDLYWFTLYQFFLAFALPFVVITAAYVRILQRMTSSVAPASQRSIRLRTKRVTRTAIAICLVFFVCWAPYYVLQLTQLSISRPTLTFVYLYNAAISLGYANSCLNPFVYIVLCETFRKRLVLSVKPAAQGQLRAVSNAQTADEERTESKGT
Sequence of Cytochrome P450 2C19 (P33261 whole entry): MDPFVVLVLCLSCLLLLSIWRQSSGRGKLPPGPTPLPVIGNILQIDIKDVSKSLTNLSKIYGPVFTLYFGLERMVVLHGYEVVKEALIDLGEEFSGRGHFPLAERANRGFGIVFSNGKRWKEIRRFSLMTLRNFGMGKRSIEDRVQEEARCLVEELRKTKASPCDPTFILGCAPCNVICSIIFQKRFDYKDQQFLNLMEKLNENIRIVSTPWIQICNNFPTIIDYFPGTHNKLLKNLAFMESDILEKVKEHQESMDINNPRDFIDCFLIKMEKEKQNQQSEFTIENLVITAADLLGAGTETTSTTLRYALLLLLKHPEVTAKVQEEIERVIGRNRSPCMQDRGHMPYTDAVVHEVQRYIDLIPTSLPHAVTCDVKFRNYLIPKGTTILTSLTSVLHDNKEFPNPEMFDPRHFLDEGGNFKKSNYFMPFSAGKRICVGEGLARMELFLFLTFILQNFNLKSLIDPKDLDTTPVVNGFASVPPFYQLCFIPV
Sequence of Cytochrome P450 3A4 (P08684 whole entry): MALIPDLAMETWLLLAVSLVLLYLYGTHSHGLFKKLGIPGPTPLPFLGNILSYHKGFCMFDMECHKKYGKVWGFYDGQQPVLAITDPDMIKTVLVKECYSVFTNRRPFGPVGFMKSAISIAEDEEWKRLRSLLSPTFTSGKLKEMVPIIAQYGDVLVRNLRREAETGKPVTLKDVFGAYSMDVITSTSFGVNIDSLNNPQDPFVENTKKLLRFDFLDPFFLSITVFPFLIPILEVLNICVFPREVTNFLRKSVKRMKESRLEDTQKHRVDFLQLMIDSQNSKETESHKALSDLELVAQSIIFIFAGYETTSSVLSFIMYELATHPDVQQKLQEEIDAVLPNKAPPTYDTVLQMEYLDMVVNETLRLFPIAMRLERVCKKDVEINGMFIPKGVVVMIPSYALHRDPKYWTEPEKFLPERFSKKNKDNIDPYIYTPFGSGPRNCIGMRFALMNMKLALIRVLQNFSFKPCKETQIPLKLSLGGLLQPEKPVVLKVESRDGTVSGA

- remaining at 10 min, 3 µM [2]: 90%
- remaining at 10 min, 3 µM [3]: 95%
- remaining at 10 min, 3 µM [4]: 100%
- solubility [5]: < 1 µg/mL
- logP [6]: 4.8
- Kb [12]: 117 nM
- Ki [13]: 11.5 nM
- INH (Cytochrome P450 2C8): > 40 µM
- INH (Cytochrome P450 2C19): > 40 µM
- INH (Cytochrome P450 2D6): > 40 µM
- INH (Cytochrome P450 3A4): > 40 µM
- inhibition (Homo sapiens): 21%
- inhibition at 10 µM (L-type calcium channel): 15%
- AUC [19]: 11.5 µM·h
- AUC [20]: 5.2 µM·h
- half-life [21]: > 24 h
- half-life [22]: 37 h
- clearance [23]: 6.9 mL/min/kg
- Vd [24]: 4.1 L/kg
- Vd [25]: 7.2 L/kg
- Vd [26]: 5.4 L/kg
SMILES: COc1cc(-n2cnc3cc(-c4ccc(Cl)cc4)sc3c2=O)ccc1OCC1(O)CC(F)(F)C1
- Ki [1]: 16.9 nM
- Activity (Rattus norvegicus [7]): Non-Toxic
- Activity (Rattus norvegicus [8]): 4.2%
- Activity (Rattus norvegicus [9]): 4.1%
- Activity (Rattus norvegicus [10]): 14.3%
- Activity (Rattus norvegicus [11]): 14.7%
- Activity [14]: Non-Toxic
- Activity [15]: Non-Toxic
- Activity [16]: Non-Toxic
- Activity [17]: Non-Toxic
- Activity [18]: Non-Toxic
